Data taken from ChEMBL document CHEMBL1255433 (Antimicrob Agents Chemother, 2010).
The source made the active and inactive calls. No cut-off for these calls is given here.

Columns and labels:
[1] = tested on: Plasmodium falciparum; experiment: Antiplasmodial activity against Plasmodium falciparum F32-Tanzania assessed as time required to reach 5% parasitaemia at 0.2 uM treated for 48 hrs; type: functional
Summary of the method: (§1)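 Sorbitol-synchronized ring-stage cultures at 5% parasitemia and 2.5% hematocrit in human O+ erythrocytes, in RPMI with human serum at 37°C under 5% CO2. Drug-containing medium for 48 h, then RPMI wash and return to drug-free culture. Endpoint was days to reach 5% parasitemia, followed up to 21 days. Three or more independent experiments; mean ± SD.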

[2] = tested on: Plasmodium falciparum; experiment: Antiplasmodial activity against artemisinin-tolerant Plasmodium falciparum F32-Tanzania assessed as time required to reach 5% parasitaemia at 0.2 uM treated for 48 hrs; type: functional; summary of the method: as §1
[3] = tested on: Plasmodium falciparum; experiment: Antiplasmodial activity against Plasmodium falciparum F32-Tanzania assessed as inhibition of parasite growth at 0.1 uM treated for 96 hrs; type: functional, organism-based
Summary of the method: (§2)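 Sorbitol-synchronized ring cultures (5% parasitemia, 2.5% hematocrit) in O+ human RBCs, RPMI with 5% human serum, 37°C, 5% CO2. Medium was swapped for artemisinin-containing medium for 48 or 96 h, then washed out and culture resumed drug-free. Parasitemia was tracked to record days to reach 5%; cultures with no parasites by day 21 were scored as no recovery. Runs were done at least three times, except 48 h/70 μM and the 96 h conditions, which were done once.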

[4] = tested on: Plasmodium falciparum; experiment: Antiplasmodial activity against artemisinin-tolerant Plasmodium falciparum F32-Tanzania assessed as time required to reach 5% parasitaemia at 0.1 uM treated for 96 hrs; type: functional; summary of the method: as §2
[5] = tested on: Plasmodium falciparum; experiment: Antiplasmodial activity against Plasmodium falciparum F32-Tanzania assessed as inhibition of parasite growth at 1 uM treated for 96 hrs; type: functional, organism-based; summary of the method: as §2
[6] = tested on: Plasmodium falciparum; experiment: Antiplasmodial activity against artemisinin-tolerant Plasmodium falciparum F32-Tanzania assessed as time required to reach 5% parasitaemia at 1 uM treated for 96 hrs; type: functional; summary of the method: as §2
[7] = tested on: Plasmodium falciparum; experiment: Antiplasmodial activity against artemisinin-tolerant Plasmodium falciparum F32-Tanzania assessed as parasitaemia at 9 uM after 48 hrs by rhodamine 123 staining; type: functional
Summary of the method: (§3)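 Infected RBCs were stained with R123 (1 μg/ml in RPMI, 37°C, 5 min), washed, and incubated 30 min under culture conditions. Nuclei were counterstained with DAPI (1 μg/ml, 37°C, 20 min). Thin smears were read the same day by epifluorescence; R123-positive (polarized mitochondria) parasites were scored as viable.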

[8] = tested on: Plasmodium falciparum; experiment: Antiplasmodial activity against artemisinin-tolerant Plasmodium falciparum F32-Tanzania assessed as decrease in appearance of late trophozoites at 9 uM after 24 hrs by rhodamine 123 staining; type: functional, organism-based; summary of the method: as §3
[9] = tested on: Plasmodium falciparum; experiment: Antiplasmodial activity against artemisinin-tolerant Plasmodium falciparum F32-Tanzania assessed as decrease in appearance of late trophozoites at 9 uM after 48 hrs by rhodamine 123 staining; type: functional, organism-based; summary of the method: as §3
[10] = tested on: Plasmodium falciparum; experiment: Antiplasmodial activity against artemisinin-tolerant Plasmodium falciparum F32-Tanzania assessed as decrease in occurrence of normal parasite cell cycle at 9 uM measured after 24 to 30 hrs of drug removal by rhodamine 123 staining; type: functional, organism-based; summary of the method: as §3
[11] = tested on: Plasmodium falciparum; experiment: Antiplasmodial activity against artemisinin-tolerant Plasmodium falciparum F32-Tanzania assessed as decrease in appearance of late trophozoites at 9 uM measured after 24 to 30 hrs of drug removal by rhodamine 123 staining; type: functional, organism-based; summary of the method: as §3
[12] = tested on: Plasmodium falciparum; experiment: Antiplasmodial activity against artemisinin-tolerant Plasmodium falciparum F32-Tanzania assessed as decrease in appearance of late schizonts at 9 uM measured after 24 to 30 hrs of drug removal by rhodamine 123 staining; type: functional, organism-based; summary of the method: as §3
[13] = tested on: Plasmodium falciparum; experiment: Antiplasmodial activity Plasmodium falciparum F32-Tanzania assessed as decrease in appearance of parasite quiescent rings at 9 uM after 48 hrs by rhodamine 123 staining; type: functional, organism-based; summary of the method: as §3
[14] = tested on: Plasmodium falciparum; experiment: Antiplasmodial activity Plasmodium falciparum F32-Tanzania assessed as decrease in appearance of mature parasite forms at 9 uM measured after 24 to 30 hrs of drug removal by rhodamine 123 staining; type: functional, organism-based; summary of the method: as §3
[15] = tested on: Plasmodium falciparum; experiment: Antiplasmodial activity against artemisinin-tolerant Plasmodium falciparum F32-Tanzania assessed as decrease in appearance of late-stage parasites at 9 uM after 24 hrs by FACS analysis; type: functional, organism-based
Summary of the method: (§4)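 Samples were stained with DAPI (1 μg/ml) and analysed immediately by flow cytometry (400,000 events). Gates were calibrated with uninfected RBCs, sorbitol-synchronized rings, and magnetically isolated trophozoites and schizonts.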

[16] = tested on: Plasmodium falciparum; experiment: Antiplasmodial activity against artemisinin-tolerant Plasmodium falciparum F32-Tanzania assessed as decrease in appearance of late-stage parasites at 9 uM after 48 hrs by FACS analysis; type: functional, organism-based; summary of the method: as §4
[17] = tested on: Plasmodium falciparum; experiment: Antiplasmodial activity against artemisinin-tolerant Plasmodium falciparum F32-Tanzania assessed as decrease in appearance of late-stage parasites at 9 uM measured after 24 hrs of drug removal by FACS analysis; type: functional, organism-based; summary of the method: as §4
[18] = tested on: Plasmodium falciparum; experiment: Antiplasmodial activity against artemisinin-tolerant Plasmodium falciparum F32-Tanzania assessed as inhibition of parasite growth at 9 uM after 48 hrs by FACS analysis in presence of sorbitol; type: functional, organism-based
[19] = tested on: Plasmodium falciparum; experiment: Antiplasmodial activity against artemisinin-tolerant Plasmodium falciparum F32-Tanzania assessed as inhibition of parasite growth at 9 uM measured after 24 to 30 hrs of drug removal by FACS analysis in presence of sorbitol; type: functional, organism-based
[20] = tested on: Plasmodium falciparum; experiment: Antiplasmodial activity against artemisinin-tolerant Plasmodium falciparum F32-Tanzania assessed as decrease in parasite recovery time at 9 uM treated for 48 hrs in presence of 0.5 uM MDR1 inhibitor penfluridol; type: functional, organism-based
[21] = tested on: Plasmodium falciparum; experiment: Antiplasmodial activity against Plasmodium falciparum F32-Tanzania assessed as time required to reach 5% parasitaemia at 9 uM treated for 48 hrs; type: functional; summary of the method: as §2
[22] = tested on: Plasmodium falciparum; experiment: Antiplasmodial activity against artemisinin-tolerant Plasmodium falciparum F32-Tanzania assessed as time required to reach 5% parasitaemia at 9 uM treated for 48 hrs; type: functional; summary of the method: as §2
[23] = tested on: Plasmodium falciparum; experiment: Antiplasmodial activity against Plasmodium falciparum F32-Tanzania assessed as time required to reach 5% parasitaemia at 18 uM treated for 48 hrs; type: functional; summary of the method: as §2
[24] = tested on: Plasmodium falciparum; experiment: Antiplasmodial activity against artemisinin-tolerant Plasmodium falciparum F32-Tanzania assessed as time required to reach 5% parasitaemia at 18 uM treated for 48 hrs; type: functional; summary of the method: as §2
[25] = tested on: Plasmodium falciparum; experiment: Antiplasmodial activity against Plasmodium falciparum F32-Tanzania assessed as inhibition of parasite growth at 35 uM treated for 48 hrs; type: functional, organism-based; summary of the method: as §2
[26] = tested on: Plasmodium falciparum; experiment: Antiplasmodial activity against artemisinin-tolerant Plasmodium falciparum F32-Tanzania assessed as time required to reach 5% parasitaemia at 35 uM treated for 48 hrs; type: functional; summary of the method: as §2
[27] = tested on: Plasmodium falciparum; experiment: Antiplasmodial activity against Plasmodium falciparum F32-Tanzania assessed as inhibition of parasite growth at 70 uM treated for 48 hrs; type: functional, organism-based; summary of the method: as §2
[28] = tested on: Plasmodium falciparum; experiment: Antiplasmodial activity against artemisinin-tolerant Plasmodium falciparum F32-Tanzania assessed as time required to reach 5% parasitaemia at 70 uM treated for 48 hrs; type: functional; summary of the method: as §2
[29] = tested on: Plasmodium falciparum; experiment: Antiplasmodial activity against Plasmodium falciparum F32-Tanzania assessed as time required to reach 5% parasitaemia at 2.6 uM treated for 48 hrs; type: functional; summary of the method: as §1
[30] = tested on: Plasmodium falciparum; experiment: Antiplasmodial activity against artemisinin-tolerant Plasmodium falciparum F32-Tanzania assessed as time required to reach 5% parasitaemia at 2.6 uM treated for 48 hrs; type: functional; summary of the method: as §1

Molecule `CCN(CC)CCCC(C)Nc1ccnc2cc(Cl)ccc12` (configuration not stated) [CHLOROQUINE] has a Time [1] of 14 days and a Time [2] of 14 days.

For `C[C@@H]1CC[C@H]2[C@@H](C)C(=O)O[C@@H]3O[C@@]4(C)CC[C@@H]1[C@]32OO4` [ARTEMISININ], the inhibition [3] was “Active”, the Time [4] was 15 days and the inhibition [5] was “Active”. For the same molecule, the Time [6] was 16 days, the Activity [7] was 0.1% and the Activity [8] was “Active”. For the same molecule, the Activity [9] was “Active”, the Activity [10] was “inactive” and the Activity [11] was “inactive”. The Activity [12] was “inactive”, the Activity [13] was “Active” and the Activity [14] was “Active”. The Activity [15] was “Active”, the Activity [16] was “Active” and the Activity [17] was “inactive”. The inhibition [18] was “Active”, the inhibition [19] was “Active” and the Activity [20] was “Active”. For the same molecule, the Time [21] was 16 days, the Time [22] was 6 days and the Time [23] was “<=17 day”. For the same molecule, the Time [24] was 7 days, the inhibition [25] was “Active” and the Time [26] was 11 days. For the same molecule, the inhibition [27] was “Active” and the Time [28] was 17 days.

In the case of `C[C@H]1[C@H](OC(=O)CCC(=O)O)O[C@@H]2O[C@@]3(C)CC[C@H]4[C@H](C)CC[C@@H]1[C@@]24OO3` [ARTESUNATE], the Time [29] was 14 days, the Time [30] was 6 days and the Time [21] was 15 days. For the same molecule, the Time [22] was 8 days.
